The source of these data is ChEMBL document CHEMBL4346674, “Structure-activity relationships and mechanistic studies of novel mitochondria-targeted, leishmanicidal derivatives of the 4-aminostyrylquinoline scaffold” (Eur J Med Chem, 2019).

Calls of active or inactive are those of the source.

Data set [1] has as its system J774. The experiment in a line: Cytotoxicity against mouse J774 cells incubated for 48 hrs by MTT assay. The format is cell-based. To be noted: J774, 48 h. The essentials: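 J774.1 cells grown in RPMI-1640 + 10% heat-inactivated FCS, 2 mM L-glutamine, penicillin-streptomycin, 37 °C, 5% CO2. Seeded at 10^5 cells/well and left overnight, then compound in fresh medium for 48 h. MTT 0.5 mg/ml final, 2 h; SDS 0.1% final, 2 h at 37 °C; read at 595 nm. Triplicate samples, ≥2 independent experiments; CC50 calculated.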
(Tetrazolium assays rely on reduction of a dye to a coloured formazan, in cell work by metabolically active cells.)

Data set [2] relates to Leishmania pifanoi. The experiment in a line: Antileishmanial activity against Leishmania pifanoi […] axenic amastigotes incubated for 96 hrs by MTT assay. The format is functional, organism-based. The essentials:
(§1)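 Parasites washed in HBSS-Glc and resuspended at 2×10^6 cells/ml in fresh growth medium with compound at 0.78-50.0 µM. Promastigotes grown in RPMI 1640-modified medium + 10% HIFCS, 72 h at 26 °C; axenic amastigotes in medium 199 + 20% HIFCS + 50 µg/ml hemin, 96 h at 32 °C. MTT 0.5 mg/ml for 2 h, formazan dissolved in SDS (5% final), absorbance 590 nm. Triplicates, ≥2 experiments, IC50 computed.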

A short description of data set [3]: Selectivity index, ratio of IC50 for mouse J774 cells to IC50 for Leishmania pifanoi […] axenic amastigotes. The class given is toxicity. To be noted: read-out: Ratio IC50.
Data set [4] concerns Leishmania donovani. The experiment in a line: Induction of cell cycle arrest in Leishmania donovani MHOM/SD/00/1S-2D promastigotes assessed as cell accumulation in subG1 phase at 10 uM incubated for 48 hrs by propidium iodide staining based flow cytometric analysis (RVb = 4.6%). The format is functional. On the technique in general: In flow cytometry, cells or beads pass a laser one at a time.

The test system of data set [5] is Leishmania donovani. The experiment in a line: Antileishmanial activity against Leishmania donovani MHOM/SD/00/1S-2D promastigotes incubated for 72 hrs by MTT assay. The format is functional, organism-based. The essentials: as §1
Data set [6] deals with Leishmania donovani. The experiment in a line: Induction apoptosis in Leishmania donovani MHOM/SD/00/1S-2D promastigotes at 20 uM incubated for 48 hrs by propidium iodide staining based flow cytometric analysis. The format is functional, organism-based.
The nature of data set [7]: Inhibition of luciferase (unknown origin) at 50 uM.
Data set [8] can be described thus: Drug localization in KCN-induced depolarized Leishmania pifanoi MHOM/VE/60/Ltrod axenic amastigotes mitochondria at 20 uM pretreated with KCN for 15 mins followed by compound addition and measured at 1 hr by MitoTracker dye based confocal microscopic method. The class given is ADME. In outline: (§2)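 Living axenic amastigotes given compound 20 µM for 1 h at 32 °C, then DAPI 5 µg/ml for 30 min before confocal imaging. Compound ex 488/em 520 nm, DAPI ex 350/em 460 nm. For depolarized mitochondria, 1 mM KCN added 15 min before compound. For colocalization, MitoTracker Red 0.05 µM (10 min, 32 °C) preceded compound; overlap given as Pearson coefficient.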

Data set [9] deals with Leishmania donovani. The experiment in a line: Induction of mitochondrial dysfunction in Leishmania donovani MHOM/SD/00/1S-2D promastigotes as mitochondrial membrane potential at 25 uM incubated for 4 hrs by Rh123 staining based flow cytometry. The format is functional, organism-based.
Data set [10] concerns Leishmania donovani. Nature of the data set: Induction of plasma membrane permeabilization in Leishmania donovani MHOM/SD/00/1S-2D promastigotes at 50 uM by sytox green-based fluorescence assay. The class given is functional, organism-based. In outline:
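Promastigotes at 20×10^6 cells/ml in HBSS-Glc with SYTOX Green 1.0 μM final. Compound added after a stable baseline; fluorescence rise (ex 504/em 524 nm) monitored. Values given as percent of full permeabilization by 0.1% Triton X-100.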

Data set [11] deals with Leishmania pifanoi. The experiment in a line: Antileishmanial activity against CFSE-labelled Leishmania pifanoi MHOM/VE/60/Ltrod axenic amastigotes infected in mouse peritoneal macrophage assessed as infection index at 10 uM incubated for 12 hrs by DAPI staining based confocal microscopic method (reference value: 5.3 +/- 2.5). The class given is functional.
In data set [12] the test system is Leishmania donovani. Nature of the data set: Induction of cell cycle arrest in Leishmania donovani MHOM/SD/00/1S-2D promastigotes assessed as cell accumulation in subG1 phase at 20 uM incubated for 48 hrs by propidium iodide staining based flow cytometric analysis (RVb = 4.6%). The format is functional.
Data set [13] relates to Leishmania donovani. The experiment in a line: Induction of mitochondrial dysfunction in Leishmania donovani MHOM/SD/00/1S-2D promastigotes as mitochondrial membrane potential at 50 uM incubated for 4 hrs by Rh123 staining based flow cytometry. The format is functional, organism-based.
Data set [14] has as its system Leishmania donovani. Nature of the data set: Antileishmanial activity against Leishmania donovani promastigotes harboring 3-Luc gene assessed as decrease in parasites viability using DMNEP-D-luciferin as substrate at 50 uM incubated for 10 mins by luminescence assay relative to control. The class given is functional. The essentials:
(§3)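 3-Luc L. donovani promastigotes, episomally expressing cytoplasmic firefly luciferase and grown at 26 °C in RPMI 1640-modified medium + 10% HIFCS with G-418 (30 µg/ml). Assay: cells at 20 × 10^6/ml in HBSS-Glc with caged DMNPE-luciferin (50 µM final). Compound added once luminescence plateaued; luminescence followed over time, expressed as % of value at addition (100%). Luciferase inhibition controls run.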

A short description of data set [15]: Drug localization in mitochondria of Leishmania pifanoi MHOM/VE/60/Ltrod axenic amastigotes assessed as punctate pattern formation at 20 uM incubated for 1 hr by DAPI staining based confocal microscopic method. The format is ADME. In outline:
as §2

Data set [16] deals with Leishmania donovani. Nature of the data set: Induction of morphological damage in Leishmania donovani MHOM/SD/00/1S-2D promastigotes assessed as increase in intracellular acidic pH at 5 uM pretreated with acridine orange followed by compound addition by acridine orange based fluorescence assay. The class given is functional, organism-based. In outline:
(§4)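 Promastigotes at 40×10^6 cells/ml loaded with acridine orange 2 μM (5 min, 26 °C), washed and readjusted to the same density. Kinetic fluorescence (ex 488/em 530 nm) followed after adding compound 5 μM once the signal was stable. For confocal imaging, loaded cells were given compound 5 μM for 1 h, washed and immobilized on hydrogel; imaged at ex 488/em 650 nm.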

Data set [17] has as its system Leishmania donovani. Nature of the data set: Induction of morphological changes in Leishmania donovani MHOM/SD/00/1S-2D promastigotes assessed as appearance of distended acidocalcisomes at 5 uM incubated for 12 hrs by TEM analysis. The class given is functional, organism-based. The essentials:
(§5)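 Promastigotes held in full growth medium with compound 5 μM for 12 h. Washed with HBSS, fixed in 5% glutaraldehyde, post-fixed with 2.5% OsO4 for 1 h, dehydrated through graded ethanol, treated with propylene oxide, embedded in Epon 812. Sections cut with a diamond knife and examined by transmission electron microscopy.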

Data set [18] has as its system Leishmania donovani. The experiment in a line: Antileishmanial activity against Leishmania donovani promastigotes harboring 3-Luc gene assessed as threshold concentration of compound using DMNEP-D-luciferin as substrate measured at < 5 mins by luminescence assay. The format is functional. In outline:
as §3

The test system of data set [19] is Leishmania donovani. The experiment in a line: Induction of morphological changes in Leishmania donovani MHOM/SD/00/1S-2D promastigotes assessed as swollen mitochondrion at 5 uM incubated for 12 hrs by TEM analysis. The class given is functional, organism-based. In outline:
as §5

Data set [20] deals with Leishmania donovani. Nature of the data set: Induction of morphological changes in Leishmania donovani MHOM/SD/00/1S-2D promastigotes assessed as strong vacuolization of the cytoplasm at 5 uM incubated for 12 hrs by TEM analysis. The class given is functional, organism-based. In outline:
as §5

The subject of data set [21] is Leishmania donovani. Nature of the data set: Induction of morphological damage in Leishmania donovani MHOM/SD/00/1S-2D promastigotes assessed as increase in intracellular acidic pH at 5 uM pretreated with acridine orange followed by compound addition and measured at 1 hr by acridine orange based confocal microscopic method. The format is functional, organism-based. In outline: as §4

The IC50 is the point on the concentration scale where inhibition reaches its midpoint. Low values mean inhibition by little substance, high ones a need for much substance. As usually defined, the inhibition is the drop in the measured response relative to a control, in per cent.

In the case of `COc1ccc2nc(C)cc(Nc3ccc(Oc4ccc(Cl)c5ccccc45)c(Cl)c3)c2c1`, the IC50 in data set [1] was greater than 50 µM; in data set [2] it was 6.2 µM; in data set [5], 4.4 µM. Also, the selectivity ratio in [3] is greater than 8.1. The Activity in data set [4] is recorded as 22.5%.

Turning to `CCOCC(=O)NCCNc1cc(/C=C/c2ccccc2)nc2ccccc12`, the results for the IC50 in data set [1], in data set [2] and in data set [5] were 22.2 µM, 1.6 µM and 3.4 µM, respectively. For the same compound, the outcome in [6] and in data set [10] was inactive. For the same compound, the inhibition in data set [7] is less than 2%. For the same compound, the Drug uptake result in data set [8] and in data set [15] was “Active” each time. Also, the result in data set [9], in data set [13], in data set [16], in data set [17], in [19] and in [20] was Active. The result in data set [21] was Active. In addition, the selectivity ratio in [3] is 13.8. The Activity_index in data set [11] is 1.6. Moreover, the results for the Activity in data set [12], in data set [14] and in data set [18] were 4.3%, 16.7% and 3.12 µM, respectively.
